# Calls of active or inactive are those of the source. No cut-off for these calls is given here.
# Assays:
# Rattus norvegicus [1] = species on record: Rattus norvegicus; assay: Anti psychotic activity was evaluated from the ability to block discrete trial conditioned avoidance response (CAR) of rats (95%CI) from 37-73; type: functional
# Method in brief: (§1)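 Discrete-trial conditioned avoidance in male CD rats kept at about 400–450 g body weight. Dosing was ip or po, 30 min before testing, with at least five rats per dose (20 or 40 mg/kg, or a dose range). Computer recorded intertrial, avoidance and escape responses and no-response trials. Avoidance-block trials were taken as % of total trials, with control avoidance set at 100%. AB50 came from a least-squares dose-effect regression line.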
# D(2) dopamine receptor = D(2) dopamine receptor (Rattus norvegicus, UniProt P61169); assay: In vitro ability to inhibit [3H]spiperone binding to Dopamine receptor D2 of rat limbic structures.; type: tissue-based, Limbic system
# D(2) dopamine receptor, sequence (P61169 whole entry): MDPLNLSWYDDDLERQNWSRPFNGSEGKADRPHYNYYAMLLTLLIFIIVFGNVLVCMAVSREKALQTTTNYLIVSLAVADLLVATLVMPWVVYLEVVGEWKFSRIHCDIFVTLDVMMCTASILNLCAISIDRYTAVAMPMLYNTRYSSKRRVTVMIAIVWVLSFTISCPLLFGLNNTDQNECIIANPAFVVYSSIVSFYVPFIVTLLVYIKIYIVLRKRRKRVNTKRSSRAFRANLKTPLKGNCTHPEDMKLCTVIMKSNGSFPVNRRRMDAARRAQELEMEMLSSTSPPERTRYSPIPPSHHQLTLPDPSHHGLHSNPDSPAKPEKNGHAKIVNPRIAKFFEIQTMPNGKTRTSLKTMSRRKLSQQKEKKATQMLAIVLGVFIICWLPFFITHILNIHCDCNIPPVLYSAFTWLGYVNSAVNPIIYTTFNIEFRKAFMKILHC
# Rattus norvegicus [2] = species on record: Rattus norvegicus; assay: Anti-psychotic activity from the ability to block discrete trial conditioned avoidance response (CAR) of rats.; type: functional; method in brief: as §1
# Rattus norvegicus [3] = assay: Compound was tested for antagonism of apomorphine-induced stereotyped behavior, after intraperitoneal dosing and value ranges from 37.28 - 52.78; type: functional; details: ip
# Method in brief: (§2)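 High-dose apomorphine-induced stereotyped behavior procedure. Test agents were given ip at doses up to 60 mg/kg.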
# [4] = target: D(2) dopamine receptor (Rattus norvegicus) (UniProt P61169); assay: Inhibition of [3H]-spiperone binding to dopamine receptor D2 of rat limbic structures at 1 uM.; details: Limbic system
# D(2) dopamine receptor (Rattus norvegicus), sequence (P61169 whole entry): as above
# Rattus norvegicus [5] = assay: Compound was tested for antagonism of apomorphine-induced climbing behavior, after intraperitoneal dosing.; type: functional; details: ip
# [6] = target: T1, 5-hydroxytryptamine receptor 1A (Rattus norvegicus, UniProt P19327); assay: In vitro ability to inhibit [3H]-8-OH-DPAT binding to 5-hydroxytryptamine 1A receptor of rat hippocampus and value ranges from 15 - 31; type: tissue-based
# T1 sequence (P19327 whole entry): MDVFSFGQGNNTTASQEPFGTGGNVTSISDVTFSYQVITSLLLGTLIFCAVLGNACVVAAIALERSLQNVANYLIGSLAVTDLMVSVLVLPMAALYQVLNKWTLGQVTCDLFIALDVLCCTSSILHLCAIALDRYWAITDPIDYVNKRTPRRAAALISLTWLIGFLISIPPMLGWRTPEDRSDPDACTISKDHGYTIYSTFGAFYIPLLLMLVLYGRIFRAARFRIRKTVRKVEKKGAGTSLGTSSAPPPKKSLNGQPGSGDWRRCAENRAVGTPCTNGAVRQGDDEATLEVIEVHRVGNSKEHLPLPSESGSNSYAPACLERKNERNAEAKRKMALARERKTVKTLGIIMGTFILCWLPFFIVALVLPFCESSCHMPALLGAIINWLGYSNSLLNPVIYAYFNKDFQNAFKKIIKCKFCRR
# Rattus norvegicus [7] = species on record: Rattus norvegicus; assay: Anti psychotic activity was evaluated from the ability to block discrete trial conditioned avoidance response (CAR) of rats and value ranges from 37 - 73; type: functional; method in brief: as §1
# [8] = target: D(2) dopamine receptor (Rattus norvegicus) (UniProt P61169); assay: Inhibition of [3H]spiperone binding to Dopamine receptor D2 of rat limbic structures; type: tissue-based; parameters: concentration or dose not given beside the values; details: Limbic system, concentration not given here
# [9] = target: T2, 5-hydroxytryptamine receptor 1A (Rattus norvegicus) (UniProt P19327); assay: In vitro ability to inhibit [3H]8-OH-DPAT binding to 5-hydroxytryptamine 1A receptor of rat hippocampus at 1 uM; type: tissue-based
# T2 sequence (whole entry): T1 sequence (P19327 whole entry)
# [10] = Partition coefficient (logP); type: physicochemical; details: octanol/water
# [11] = target: T1, 5-hydroxytryptamine receptor 1A; assay: In vitro ability to inhibit [3H]8-OH-DPAT binding to 5-hydroxytryptamine 1A receptor of rat hippocampus and the value ranges from 48 to 59; type: tissue-based
# Rattus norvegicus [12] = species on record: Rattus norvegicus; assay: Anti psychotic activity was evaluated from the ability to block discrete trial conditioned avoidance response (CAR) of rats. (95%CI); 39 to 53; type: functional; method in brief: as §1
# [13] = target: T2, 5-hydroxytryptamine receptor 1A (Rattus norvegicus); assay: In vitro ability to inhibit [3H]-8-OH-DPAT binding to 5-hydroxytryptamine 1A receptor of rat hippocampus at 1 uM; type: tissue-based
# Rattus norvegicus [14] = assay: Compound was tested for antagonism of apomorphine-induced climbing behavior, after intraperitoneal dosing; 1.29-27.21; type: functional; details: ip
# [15] = target: T1, 5-hydroxytryptamine receptor 1A; assay: In vitro ability to inhibit [3H]8-OH-DPAT binding to 5-hydroxytryptamine 1A receptor of rat hippocampus and the value ranges from 25 - 84; type: tissue-based
# Rattus norvegicus [16] = assay: Compound was tested for antagonism of apomorphine-induced stereotyped behavior, after intraperitoneal dosing.; type: functional; details: ip; method in brief: as §2
# Rattus norvegicus [17] = species on record: Rattus norvegicus; assay: Anti psychotic activity was evaluated from the ability to block discrete trial conditioned avoidance response (CAR) of rats and the value ranges from 32-61; type: functional; method in brief: as §1
# Rattus norvegicus [18] = species on record: Rattus norvegicus; assay: (§3) Antipsychotic activity was evaluated from the ability to block discrete trial conditioned avoidance response (CAR) of rats; type: functional; method in brief: as §1
# [19] = target: T1, 5-hydroxytryptamine receptor 1A; assay: In vitro ability to inhibit [3H]8-OH-DPAT binding to 5-hydroxytryptamine 1A receptor of rat hippocampus and the value ranges from 245 to 736; type: tissue-based
# Rattus norvegicus [20] = assay: Compound was tested for antagonism of apomorphine-induced climbing behavior, after intraperitoneal dosing; 1-23; type: functional; details: ip
# [21] = target: T1, 5-hydroxytryptamine receptor 1A; assay: In vitro ability to inhibit [3H]8-OH-DPAT binding to 5-hydroxytryptamine 1A receptor of rat hippocampus ([…]) from 12 to 17; type: tissue-based
# Rattus norvegicus [22] = assay: In vivo ability (10.0 mg/kg) was to antagonize serotonin syndrome in rat; type: functional
# Method in brief: (§4)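 Rat in vivo test adapted from published serotonin syndrome methods. Agents given ip; 5-MeO-DMT at 3.0 mg/kg ip was used to elicit the syndrome. Behaviour rated and reported as mean total score (±SEM).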
# Rattus norvegicus [23] = assay: Compound was tested for antagonism of apomorphine-induced stereotyped behavior, after intraperitoneal dosing; NA is Inactive; type: functional, organism-based; method in brief: as §2
# Rattus norvegicus [24] = assay: In vivo ability (10.0 mg/kg) was to elicit serotonin syndrome in rat; type: functional; method in brief: as §4
# Rattus norvegicus [25] = assay: Compound was tested for antagonism of apomorphine-induced climbing behavior, after intraperitoneal dosing; type: functional; details: ip
# Rattus norvegicus [26] = species on record: Rattus norvegicus; assay: as §3; type: functional; remark: listed apart in the source
# Method in brief: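 Male CD rats (about 400–450 g) trained in discrete-trial avoidance. Compound given ip or po 30 min before testing, at 20 or 40 mg/kg or over a dose range, with at least five rats per dose. Intertrial, avoidance, escape and no-response trials were recorded. Avoidance block is the percentage of trials without avoidance. AB50 comes from a least-squares dose–effect regression line.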
# [27] = target: T1, 5-hydroxytryptamine receptor 1A; assay: In vitro ability to inhibit [3H]8-OH-DPAT binding to 5-hydroxytryptamine 1A receptor of rat hippocampus and value ranges from 27 - 42; type: tissue-based
# [28] = target: T1, 5-hydroxytryptamine receptor 1A; assay: In vitro ability to inhibit [3H]8-OH-DPAT binding to 5-hydroxytryptamine 1A receptor of rat hippocampus and value ranges from 6 - 13; type: tissue-based
# [29] = target: T1, 5-hydroxytryptamine receptor 1A; assay: In vitro ability to inhibit [3H]8-OH-DPAT binding to 5-hydroxytryptamine 1A receptor of rat hippocampus and the value ranges from 12 to 20.; type: tissue-based
# Rattus norvegicus [30] = species on record: Rattus norvegicus; assay: Anti psychotic activity was evaluated from the ability to block discrete trial conditioned avoidance response (CAR) of rats, value ranges from 32-71.; type: functional; method in brief: as §1
# Rattus norvegicus [31] = assay: In vivo ability (40.0 mg/kg) was to elicit serotonin syndrome; type: functional
# Rattus norvegicus [32] = assay: In vivo ability (10.0 mg/kg) was to antagonize serotonin syndrome; type: functional
# Rattus norvegicus [33] = assay: Compound was tested for antagonism of apomorphine-induced climbing behavior, after intraperitoneal dosing; 7-101; type: functional; details: ip
# [34] = target: T1, 5-hydroxytryptamine receptor 1A; assay: In vitro ability to inhibit [3H]8-OH-DPAT binding to 5-hydroxytryptamine 1A receptor of rat hippocampus ([…]) from 391-841; type: tissue-based
# [35] = target: Adrenergic receptor alpha-1 (Rattus norvegicus) (UniProt P15823+P23944+P43140); assay: Percent inhibition of Alpha-1 adrenergic receptor at 1 uM; type: protein assay
# [36] = target: Adrenergic receptor alpha-2 (Rattus norvegicus) (UniProt P22086+P19328+P22909); assay: Percent inhibition of Alpha-2 adrenergic receptor at 1 uM; type: protein assay
# [37] = target: Adrenergic receptor beta (Rattus norvegicus) (UniProt P18090+P10608+P26255); assay: Percent inhibition of Beta adrenergic receptor at 1 uM; type: protein assay
# [38] = target: D(2) dopamine receptor (Rattus norvegicus) (UniProt P61169); assay: In vitro percent inhibition of [3H]spiperone binding to Dopamine receptor D2 of rat limbic structures at 1 uM; type: tissue-based; details: Limbic system
# [39] = target: GABA-A receptor; anion channel (Rattus norvegicus) (UniProt O09028+P15431+P18506+P18508+P19969+P20236+P23574+P23576+P28471+P28473+P30191+P62813+P63079+P63138+Q91ZM7+Q9ES14); assay: Percent inhibition of GABA-A benzodiazepine receptor at 1 uM; type: protein-complex assay
# Method in brief: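 Male Sprague-Dawley rat brain (cerebellum and pons-medulla removed) was homogenized in 0.32 M sucrose to give a 30000g pellet, resuspended in Tris-HCl pH 7.5. Membranes were incubated with 1.5×10^-9 M [³H]diazepam (2.0 mL final) for 30 min at 4 °C, GF/C filtered, washed ice-cold and scintillation counted. Nonspecific binding was taken with 3×10^-6 M cold diazepam. Drug was tested at 1 μM.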
# Rattus norvegicus [40] = assay: Compound was tested for antagonism of apomorphine-induced stereotyped behavior, after intraperitoneal dosing; NA= Inactive; type: functional, organism-based; method in brief: as §2
# Rattus norvegicus [41] = species on record: Rattus norvegicus; assay: Percent inhibition of QNB receptor at 1 uM
compound,measurement,setting,value
Cl.O=C1C2C3CCC(O3)C2S(=O)(=O)N1CCCCN1CCN(c2nccnc2Cl)CC1 (stereo not given),AB50,Rattus norvegicus [1],48 mg/kg
same,Ki,D(2) dopamine receptor,3300 nM
Cl.Cl.O=C1C2C3CCC(O3)C2S(=O)(=O)N1CCCCN1CCN(c2cccc(C(F)(F)F)c2)CC1 (stereo not given),AB50,Rattus norvegicus [2],40 mg/kg
same,ED50,Rattus norvegicus [3],44.4 mg/kg
same,inhibition,[4],0%
same,ED50,Rattus norvegicus [5],11.5 mg/kg
same,Ki,[6],22 nM
Cl.Cl.O=C1C2C3CCC(O3)C2S(=O)(=O)N1CCCCN1CCN(c2cnccn2)CC1 (stereo not given),AB50,Rattus norvegicus [7],48 mg/kg
same,inhibition,[8],0%
same,inhibition,[9],25%
same,logP,[10],1.14
Cl.Cl.O=C1C2C3CCC(C3)C2S(=O)(=O)N1CCCCN1CCN(c2ncccn2)CC1 (stereo not given),Ki,[11],53 nM
same,inhibition,[8],36%
same,logP,[10],1.72
same,AB50,Rattus norvegicus [2],40 mg/kg
Cl.O=C1C2C3CCC(C3)C2S(=O)(=O)N1CCCCN1CCN(c2cncc(Cl)n2)CC1 (stereo not given),AB50,Rattus norvegicus [12],45 mg/kg
same,inhibition,[8],32%
same,inhibition,[13],51%
Cl.Cl.Cl.O=C1C2C3CCC(C3)C2S(=O)(=O)N1CCCCN1CCN(c2cccc(Cl)c2)CC1 (stereo not given),ED50,Rattus norvegicus [14],16 mg/kg
same,inhibition,[8],98%
same,Ki,[15],45 nM
same,ED50,Rattus norvegicus [16],34 mg/kg
same,AB50,Rattus norvegicus [17],41 mg/kg
Cl.Cl.O=C1C2C3C=CC(C3)C2S(=O)(=O)N1CCCCN1CCN(c2ncccn2)CC1 (stereo not given),AB50,Rattus norvegicus [18],45 mg/kg
same,Ki,[19],434 nM
CN1CCN(C2=Nc3cc(Cl)ccc3Nc3ccccc32)CC1 [CLOZAPINE],ED50,Rattus norvegicus [20],4.55 mg/kg
Cl.O=C1C2C3C=CC(C4CC34)C2S(=O)(=O)N1CCCCN1CCN(c2cncc(Cl)n2)CC1 (stereo not given),Ki,[21],14 nM
same,AB50,Rattus norvegicus [2],40 mg/kg
O=C1c2ccccc2S(=O)(=O)N1CCCCN1CCN(c2ncccn2)CC1 [IPSAPIRONE],Mean,Rattus norvegicus [22],8.4
same,ED50,Rattus norvegicus [23],inactive
same,Mean,Rattus norvegicus [24],2.4
same,ED50,Rattus norvegicus [25],26 mg/kg
same,AB50,Rattus norvegicus [26],42 mg/kg
Cl.Cl.Cl.O=C1C2C3CCC(O3)C2S(=O)(=O)N1CCCCN1CCN(c2cccc(Cl)c2)CC1 (stereo not given),Ki,[27],34 nM
same,AB50,Rattus norvegicus [2],40 mg/kg
same,inhibition,[4],55%
Cl.Cl.O=C1c2ccccc2S(=O)(=O)N1CCCCN1CCN(c2cnccn2)CC1,AB50,Rattus norvegicus [2],40 mg/kg
same,inhibition,[4],43%
same,Ki,[28],9 nM
Cl.Cl.O=C1C2C3CCC(C3)C2S(=O)(=O)N1CCCCN1CCN(c2cccc(C(F)(F)F)c2)CC1 (stereo not given),Ki,[29],16 nM
same,inhibition,[8],97%
same,AB50,Rattus norvegicus [30],43 mg/kg
Cl.O=C1C2C3CCC(O3)C2S(=O)(=O)N1CCCCN1CCN(c2cncc(Cl)n2)CC1 (stereo not given),Mean,Rattus norvegicus [31],2.1
same,Mean,Rattus norvegicus [32],12.3
same,logP,[10],1.64
same,AB50,Rattus norvegicus [2],34 mg/kg
same,ED50,Rattus norvegicus [33],27 mg/kg
same,Ki,[34],550 nM
same,inhibition,[35],6%
same,inhibition,[36],21%
same,inhibition,[37],8%
same,inhibition,[38],36%
same,inhibition,[39],0%
same,ED50,Rattus norvegicus [40],inactive
same,inhibition,Rattus norvegicus [41],0%

# — ChEMBL document CHEMBL1124456, “Synthesis and structure-activity relationship of substituted tetrahydro- and hexahydro-1,2-benzisothiazol-3-one 1,1-dioxides and thiadiazinones: potential anxiolytic agents” (J Med Chem, 1989)
